In PMC4755333 (Journal of medicinal chemistry, 2011):
Where two headings read alike, the source gives them in different places. Values belong to the compound of their own block, whether it stands above or below them.

Legend:
A375 = assay: SRB cytotoxicity assay, A375 melanoma cells; format: cell-based, human; conditions: read-out: IC50 ± SEM, A375, 96 h treatment
B16-F1 = assay: SRB cytotoxicity assay, B16-F1 mouse melanoma cells; format: cell-based; conditions: read-out: IC50 ± SEM, B16-F1, 96 h treatment
PPC-1 = assay: SRB cytotoxicity assay, PPC-1 prostate cancer cells; format: cell-based, human; conditions: read-out: IC50 ± SEM, PPC-1
WM-164 = assay: SRB cytotoxicity assay, WM-164 melanoma cells; format: cell-based, human; conditions: read-out: IC50 ± SEM, WM-164, 96 h treatment
LNCaP = assay: SRB cytotoxicity assay, LNCaP prostate cancer cells; format: cell-based, human; conditions: read-out: IC50 ± SEM, LNCaP
DU 145 = assay: SRB cytotoxicity assay, DU 145 prostate cancer cells; format: cell-based, human; conditions: read-out: IC50 ± SEM, DU 145
PC-3 = assay: SRB cytotoxicity assay, PC-3 prostate cancer cells; format: cell-based, human; conditions: read-out: IC50 ± SEM, PC-3
cancer cell lines = format: cell-based; conditions: for antiproliferative activity: text summary of Tables 1–3; for IC50: read-out: activity/potency range across cancer cell lines; for activity relative to 47: IC50 values of Table 4
Bovine brain tubulin = assay: In vitro tubulin polymerization assay; format: biochemical; conditions: 5 µM compound, 20 min incubation
Method in brief: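 Bovine brain tubulin (0.4 mg, >97% pure) combined with test compound in general tubulin buffer (80 mM PIPES, 2.0 mM MgCl₂, 0.5 mM EGTA, 1 mM GTP, pH 6.9) at 37 °C. Polymerization tracked as A340 read every 1 min over 20 min. Inhibition expressed against vehicle.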

[1] = Aqueous solubility, Multiscreen solubility filter plate with LC-MS/MS; format: physicochemical; conditions: for solubility compared with compound 1: Figure 3
[2] = Rat pharmacokinetic study; format: in vivo, Sprague–Dawley rats; conditions: 10 mg/kg

Compound: 3-(3,4,5-Trimethoxyphenylsulfinyl)biphenyl [Compound 25]
IC50 (A375): > 10 µM | IC50 (B16-F1): > 10 µM | IC50 (PPC-1; SRB assay, 96 h treatment): > 10 µM | IC50 (WM-164): > 10 µM | IC50 (LNCaP; SRB assay, 96 h treatment): > 10 µM | IC50 (DU 145; SRB assay, 96 h treatment): > 10 µM | IC50 (PC-3; SRB assay, 96 h treatment): > 10 µM

Compound: 3-(3,4,5-Trimethoxyphenylsulfonyl)biphenyl [Compound 24]
IC50 (A375): > 10 µM | IC50 (B16-F1): > 10 µM | IC50 (PPC-1; SRB assay, 96 h treatment): > 10 µM | IC50 (WM-164): > 10 µM | IC50 (LNCaP; SRB assay, 96 h treatment): > 10 µM | IC50 (DU 145; SRB assay, 96 h treatment): > 10 µM | IC50 (PC-3; SRB assay, 96 h treatment): > 10 µM

Compound: COc1cc(C(=O)C2COC(c3ccccc3)=N2)cc(OC)c1OC (stereo in doubt) [Compound 5, (2R)-(2-Phenyl-4,5-dihydro-oxazol-4-yl)-(3,4,5-trimethoxy-phenyl)-methanone]
antiproliferative activity (cancer cell lines): hundreds of nanomolar range

Compound: COc1cc(C(=O)c2csc(-c3ccccc3)n2)cc(OC)c1OC [Compound 1]
IC50 (PPC-1; Homo sapiens, PPC-1, 96 h): 0.043 ± 0.005 µM | IC50 (PC-3; Homo sapiens, PC-3, 96 h): 0.021 ± 0.001 µM

Compound: COc1cc(C(=O)c2coc(-c3ccccc3)n2)cc(OC)c1OC [Compound 6, (2R)-(2-Phenyl-oxazol-4-yl)-(3,4,5-trimethoxy-phenyl)-methanone]
antiproliferative activity (cancer cell lines): hundreds of nanomolar range

Compound: COc1cc(C(=O)c2cccc(-c3ccccc3)c2)cc(OC)c1OC [Compound 9a, Biphenyl-3-yl(3,4,5-trimethoxyphenyl)methanone]
antiproliferative activity (cancer cell lines): hundreds of nanomolar range

Compound: COc1cc(C(=O)c2cc(-c3ccccc3)n[nH]2)cc(OC)c1OC [Compound 9f, (3-Phenyl-1H–pyrazol-5-yl)(3,4,5-trimethoxyphenyl)methanone]
antiproliferative activity (cancer cell lines): hundreds of nanomolar range

Compound: COc1cc(C(=O)N2CCC(c3ccccc3)CC2)cc(OC)c1OC [Compound 9i, (4-Phenylpiperidin-1-yl)(3,4,5-trimethoxyphenyl)methanone]
antiproliferative activity (cancer cell lines): totally abolished activity

Compound: COc1cc(/C(=N/O)c2csc(-c3ccccc3)n2)cc(OC)c1OC [Compound 13a, (Z)-(2-Phenylthiazol-4-yl)(3,4,5-trimethoxyphenyl)methanoneOxime]
activity of syn-isomer relative to anti isomer 13b (cancer cell lines; 13a vs 13b): 10 fold

Compound: CO/N=C(/c1cc(OC)c(OC)c(OC)c1)c1csc(-c2ccccc2)n1 [Compound 13c, (Z)-(2-Phenylthiazol-4-yl)(3,4,5-trimethoxyphenyl)methanone O-Methyl Oxime]
IC50 (PPC-1; Homo sapiens, PPC-1, 96 h): > 10 µM

Compound: CO/N=C(\c1cc(OC)c(OC)c(OC)c1)c1csc(-c2ccccc2)n1 [Compound 13d, (E)-(2-Phenylthiazol-4-yl)(3,4,5-trimethoxyphenyl)methanone O-Methyl Oxime]
IC50 (LNCaP; Homo sapiens, LNCaP, 96 h): > 10 µM | IC50 (PC-3; Homo sapiens, PC-3, 96 h): > 10 µM

Compound: COc1cc(/C(=N\N)c2csc(-c3ccccc3)n2)cc(OC)c1OC [Compound 14b, (E)-4-(Hydrazono(3,4,5-trimethoxyphenyl)methyl)-2-phenylthiazole]
IC50 (DU 145; Homo sapiens, DU-145, 96 h): 1.21 µM

IC50 (cancer cell lines): 0.02 to 0.06 µM
Compound: COc1cc(/C(=N\C#N)c2csc(-c3ccccc3)n2)cc(OC)c1OC [Compound 16, N-((2-Phenylthiazol-4-yl)(3,4,5-trimethoxyphenyl)methylene)cyanamide]

Compound: COc1cc(C(=O)c2csc(-c3ccc4[nH]ccc4c3)n2)cc(OC)c1OC [Compound 36, (2-(1H–Indol-5-yl)thiazol-4-yl)(3,4,5-trimethoxyphenyl)methanone]
inhibition of tubulin polymerization as compared to vehicle (Bovine brain tubulin): 69%

increase in solubility compared with compound 1 ([1]; PBS, HCl salt): over 35 fold | solubility at […] ([1]; phosphate buffered saline (PBS) buffer, pH 7.4): ≥ 35 µg/mL
Compound: COc1cc(C(=O)c2csc(-c3ccc(CN)cc3)n2)cc(OC)c1OC.Cl [Compound 39, (2-(4-(Aminomethyl)phenyl)thiazol-4-yl)(3,4,5-trimethoxyphenyl)-methanone Hydrochloride]

Compound: CNCc1ccc(-c2nc(C(=O)c3cc(OC)c(OC)c(OC)c3)cs2)cc1.Cl [Compound 40, (2-(4-((Methylamino)methyl)phenyl)thiazol-4-yl)(3,4,5-trimeth-oxyphenyl)methanone Hydrochloride]
antiproliferative activity (cancer cell lines): abrogated activity

Compound: COc1cc(C(=O)c2csc(-c3ccc(CN(C)C)cc3)n2)cc(OC)c1OC.Cl [Compound 42, (2-(4-((Dimethylamino)methyl)phenyl)thiazol-4-yl)(3,4,5-trimeth-oxyphenyl)methanone Hydrochloride]
antiproliferative activity (cancer cell lines): abrogated activity

Compound: COc1cc(C(=O)c2csc(Nc3ccccc3)n2)cc(OC)c1OC [Compound 45a, (2-(Phenylamino)thiazol-4-yl)(3,4,5-trimethoxyphenyl)methanone]
solubility compared with compound 1 ([1]; PBS): improved solubility | activity relative to 47 (cancer cell lines): over 20 fold | IC50 (cancer cell lines): 0.035 to 0.065 µM

solubility compared with compound 1 ([1]; PBS): improved solubility | IC50 (cancer cell lines): 0.035 to 0.065 µM
Compound: COc1cc(C(=O)c2csc(Nc3ccc(F)cc3)n2)cc(OC)c1OC [Compound 45c, (2-(p-Fluorophenylamino)thiazol-4-yl)(3,4,5-trimethoxyphenyl)-methanone]

Compound: COc1cc(C(=O)c2csc(Nc3ccc(C)cc3)n2)cc(OC)c1OC.Cl [Compound 46b, (2-(p-Tolylamino)thiazol-4-yl)(3,4,5-trimethoxyphenyl)methanone Hydrochloride Salt]
activity relative to 47 (cancer cell lines): over 20 fold | IC50 (cancer cell lines): 0.035 to 0.065 µM

increased exposure (AUC) by the oral route as compared to 1 [2]: more than 4.3 fold
Compound: COc1cc(C(=O)c2csc(Nc3ccc(F)cc3)n2)cc(OC)c1OC.Cl [Compound 46c, (2-(p-Fluorophenylamino)thiazol-4-yl)(3,4,5-trimethoxyphenyl)-methanone Hydrochloride Salt]

Compound: (E)-2-Phenyl-4-(3,4,5-trimethoxystyryl)thiazole [Compound 21]
IC50 (A375): > 100 µM | IC50 (B16-F1): 32.8 ± 13 µM | IC50 (PPC-1; SRB assay, 96 h treatment): > 10 µM | IC50 (WM-164): 30.8 ± 12 µM | IC50 (LNCaP; SRB assay, 96 h treatment): > 10 µM | antiproliferative activity (cancer cell lines): lost activity | IC50 (DU 145; SRB assay, 96 h treatment): > 10 µM | IC50 (PC-3; SRB assay, 96 h treatment): > 10 µM

Compound: (Z)-2-Phenyl-4-(3,4,5-trimethoxystyryl)thiazole [Compound 20]
IC50 (A375): 46.5 ± 23.3 µM | IC50 (B16-F1): 11 ± 2.8 µM | IC50 (PPC-1; SRB assay, 96 h treatment): > 10 µM | IC50 (WM-164): 10.6 ± 5.8 µM | IC50 (LNCaP; SRB assay, 96 h treatment): > 10 µM | antiproliferative activity (cancer cell lines): lost activity | IC50 (DU 145; SRB assay, 96 h treatment): > 10 µM | IC50 (PC-3; SRB assay, 96 h treatment): > 10 µM

Compound: Biphenyl-3-yl(3,4,5-trimethoxyphenyl)sulfane [Compound 23]
IC50 (A375): 1.6 ± 0.4 µM | IC50 (B16-F1): 2.4 ± 0.9 µM | IC50 (PPC-1; SRB assay, 96 h treatment): 2.3 ± 0.1 µM | IC50 (WM-164): 2 ± 1.2 µM | IC50 (LNCaP; SRB assay, 96 h treatment): 2.3 ± 0.2 µM | IC50 (DU 145; SRB assay, 96 h treatment): > 10 µM | IC50 (PC-3; SRB assay, 96 h treatment): > 10 µM

Compound: N-(3,4,5-Trimethoxyphenyl)biphenyl-3-sulfinamide [Compound 26]
IC50 (A375): > 10 µM | IC50 (B16-F1): > 10 µM | IC50 (PPC-1; SRB assay, 96 h treatment): > 10 µM | IC50 (WM-164): > 10 µM | IC50 (LNCaP; SRB assay, 96 h treatment): > 10 µM | IC50 (DU 145; SRB assay, 96 h treatment): > 10 µM | IC50 (PC-3; SRB assay, 96 h treatment): > 10 µM
